Reference: ChEMBL document CHEMBL3734675, “Synthesis, antimycobacterial and antibacterial activity of fluoroquinolone derivatives containing an 3-alkoxyimino-4-(cyclopropylanimo)methylpyrrolidine moiety” (2015)
Converted amounts (≈) assume the structure as drawn.

What was measured:
Type in all cases: functional
Klebsiella pneumoniae [1] = experiment: Antibacterial activity against Klebsiella pneumoniae 14-1 after 18 to 24 hrs by two-fold serial dilution method
How it was run: (§1)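 Twofold serial dilution in agar media against Gram-positive and Gram-negative strains. Plates incubated at 35 °C for 18–24 h. MIC read as the lowest compound concentration giving complete inhibition of bacterial growth.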

Enterococcus faecalis [2] = experiment: Antibacterial activity against Enterococcus faecalis 14-1 after 18 to 24 hrs by two-fold serial dilution method; how it was run: as §1
Escherichia coli [3] = experiment: Antibacterial activity against Escherichia coli ATCC 25922 after 18 to 24 hrs by two-fold serial dilution method; how it was run: as §1
[4] = test system: Mycobacterium tuberculosis; experiment: Antimycobacterial activity against Mycobacterium tuberculosis H37Rv ATCC 27294 incubated for 7 days by microplate Alamar Blue assay; conditions: H37Rv ATCC 27294, 168 h
How it was run: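 Fluorescence read-out. MIC is the lowest concentration that reduces fluorescence by at least 90% relative to the mean of replicate bacterium-only controls. Isoniazid and rifampicin were included as reference drugs.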

[5] = test system: Staphylococcus epidermidis; experiment: Antibacterial activity against methicillin-resistant Staphylococcus epidermidis 14-21 after 18 to 24 hrs by two-fold serial dilution method
How it was run: (§2)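 Agar media, standard twofold serial dilution. MIC is the lowest concentration giving complete inhibition of bacterial growth after incubation at 35 °C for 18–24 h. Ciprofloxacin and levofloxacin were run as comparators.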

Enterococcus faecium [6] = experiment: Antibacterial activity against Enterococcus faecium 14-5 after 18 to 24 hrs by two-fold serial dilution method; how it was run: as §1
Escherichia coli [7] = experiment: Antibacterial activity against extended-spectrum beta-lactamase producing Escherichia coli 14-2 after 18 to 24 hrs by two-fold serial dilution method; how it was run: as §1
Enterococcus faecium [8] = experiment: Antibacterial activity against Enterococcus faecium 14-6 after 18 to 24 hrs by two-fold serial dilution method; how it was run: as §1
Staphylococcus aureus [9] = experiment: Antibacterial activity against methicillin-sensitive Staphylococcus aureus 14-1 after 18 to 24 hrs by two-fold serial dilution method; how it was run: as §1
Pseudomonas aeruginosa [10] = experiment: Antibacterial activity against Pseudomonas aeruginosa 14-9 after 18 to 24 hrs by two-fold serial dilution method; how it was run: as §1
Klebsiella pneumoniae [11] = experiment: Antibacterial activity against extended-spectrum beta-lactamase producing Klebsiella pneumoniae 14-19 after 18 to 24 hrs by two-fold serial dilution method; how it was run: as §1
[12] = test system: Staphylococcus epidermidis; experiment: Antibacterial activity against methicillin-resistant Staphylococcus epidermidis 14-37 after 18 to 24 hrs by two-fold serial dilution method; how it was run: as §2
Pseudomonas aeruginosa [13] = experiment: Antibacterial activity against Pseudomonas aeruginosa ATCC 27853 after 18 to 24 hrs by two-fold serial dilution method; how it was run: as §1
Staphylococcus aureus [14] = experiment: Antibacterial activity against methicillin-sensitive Staphylococcus aureus 14-3 after 18 to 24 hrs by two-fold serial dilution method; how it was run: as §1
Klebsiella pneumoniae [15] = experiment: Antibacterial activity against Klebsiella pneumoniae 14-4 after 18 to 24 hrs by two-fold serial dilution method; how it was run: as §1
Staphylococcus aureus [16] = experiment: Antibacterial activity against Staphylococcus aureus CMCC 26003 after 18 to 24 hrs by two-fold serial dilution method; how it was run: as §1
Klebsiella pneumoniae [17] = experiment: Antibacterial activity against extended-spectrum beta-lactamase producing Klebsiella pneumoniae 14-18 after 18 to 24 hrs by two-fold serial dilution method; how it was run: as §1
Escherichia coli [18] = experiment: Antibacterial activity against extended-spectrum beta-lactamase producing Escherichia coli 14-1 after 18 to 24 hrs by two-fold serial dilution method; how it was run: as §1
Klebsiella pneumoniae [19] = experiment: Antibacterial activity against Klebsiella pneumoniae 14-2 after 18 to 24 hrs by two-fold serial dilution method; how it was run: as §1
Enterococcus faecium [20] = experiment: Antibacterial activity against Enterococcus faecium 14-2 after 18 to 24 hrs by two-fold serial dilution method; how it was run: as §1
[21] = test system: Staphylococcus epidermidis; experiment: Antibacterial activity against methicillin-resistant Staphylococcus epidermidis 14-22 after 18 to 24 hrs by two-fold serial dilution method; how it was run: as §2
Streptococcus pneumoniae = experiment: Antibacterial activity against methicillin-resistant Streptococcus pneumoniae ATCC 19615 after 18 to 24 hrs by two-fold serial dilution method; how it was run: as §2
[22] = test system: Staphylococcus epidermidis; experiment: Antibacterial activity against methicillin-sensitive Staphylococcus epidermidis 14-2 after 18 to 24 hrs by two-fold serial dilution method; how it was run: as §1
Klebsiella pneumoniae [23] = experiment: Antibacterial activity against extended-spectrum beta-lactamase producing Klebsiella pneumoniae 14-17 after 18 to 24 hrs by two-fold serial dilution method; how it was run: as §1
Enterococcus faecalis [24] = experiment: Antibacterial activity against Enterococcus faecalis 14-2 after 18 to 24 hrs by two-fold serial dilution method; how it was run: as §1
Staphylococcus aureus [25] = experiment: Antibacterial activity against methicillin-resistant Staphylococcus aureus 14-4 after 18 to 24 hrs by two-fold serial dilution method; how it was run: as §2
Pseudomonas aeruginosa [26] = experiment: Antibacterial activity against Pseudomonas aeruginosa 14-14 after 18 to 24 hrs by two-fold serial dilution method; how it was run: as §1
Pseudomonas aeruginosa [27] = experiment: Antibacterial activity against Pseudomonas aeruginosa 14-15 after 18 to 24 hrs by two-fold serial dilution method; how it was run: as §1
Escherichia coli [28] = experiment: Antibacterial activity against Escherichia coli 14-2 after 18 to 24 hrs by two-fold serial dilution method; how it was run: as §1
Klebsiella pneumoniae [29] = experiment: Antibacterial activity against Klebsiella pneumoniae 14-3 after 18 to 24 hrs by two-fold serial dilution method; how it was run: as §1
Escherichia coli [30] = experiment: Antibacterial activity against Escherichia coli 14-1 after 18 to 24 hrs by two-fold serial dilution method; how it was run: as §1
Pseudomonas aeruginosa [31] = experiment: Antibacterial activity against Pseudomonas aeruginosa 14-16 after 18 to 24 hrs by two-fold serial dilution method; how it was run: as §1
[32] = test system: Staphylococcus epidermidis; experiment: Antibacterial activity against methicillin-resistant Staphylococcus epidermidis 14-39 after 18 to 24 hrs by two-fold serial dilution method; how it was run: as §2
Staphylococcus aureus [33] = experiment: Antibacterial activity against methicillin-resistant Staphylococcus aureus 14-5 after 18 to 24 hrs by two-fold serial dilution method; how it was run: as §2
Staphylococcus aureus [34] = experiment: Antibacterial activity against methicillin-sensitive Staphylococcus aureus 14-4 after 18 to 24 hrs by two-fold serial dilution method; how it was run: as §1

Row | SMILES | MIC (Klebsiella pneumoniae [1]) | MIC (Enterococcus faecalis [2]) | MIC (Escherichia coli [3]) | MIC90 [4] | MIC [5] | MIC (Enterococcus faecium [6]) | MIC (Escherichia coli [7]) | MIC (Enterococcus faecium [8]) | MIC (Staphylococcus aureus [9]) | MIC (Pseudomonas aeruginosa [10]) | MIC (Klebsiella pneumoniae [11]) | MIC [12] | MIC (Pseudomonas aeruginosa [13]) | MIC (Staphylococcus aureus [14]) | MIC (Klebsiella pneumoniae [15]) | MIC (Staphylococcus aureus [16]) | MIC (Klebsiella pneumoniae [17]) | MIC (Escherichia coli [18]) | MIC (Klebsiella pneumoniae [19]) | MIC (Enterococcus faecium [20]) | further results
1 | CO/N=C1/CN(c2nc3c(cc2F)c(=O)c(C(=O)O)cn3-c2nc(N)c(F)cc2F)CC1CNC1CC1 (stereo not given) | 32 µg/mL (≈ 61.8 µM) | 16 µg/mL (≈ 30.9 µM) | 4 µg/mL (≈ 7.73 µM) | 24.3 µg/mL (≈ 46.9 µM) | 64 µg/mL (≈ 124 µM) | 16 µg/mL (≈ 30.9 µM) | > 128 µg/mL | 32 µg/mL (≈ 61.8 µM) | 16 µg/mL (≈ 30.9 µM) | 32 µg/mL (≈ 61.8 µM) | 64 µg/mL (≈ 124 µM) | 64 µg/mL (≈ 124 µM) | 16 µg/mL (≈ 30.9 µM) | 16 µg/mL (≈ 30.9 µM) | > 128 µg/mL | 0.25 µg/mL (≈ 0.483 µM) | 64 µg/mL (≈ 124 µM) | 16 µg/mL (≈ 30.9 µM) | 32 µg/mL (≈ 61.8 µM) | 32 µg/mL (≈ 61.8 µM) | MIC [21]: 32 µg/mL (≈ 61.8 µM); MIC (Streptococcus pneumoniae): 32 µg/mL (≈ 61.8 µM); MIC [22]: 128 µg/mL (≈ 247 µM); MIC (Klebsiella pneumoniae [23]): 64 µg/mL (≈ 124 µM); MIC (Enterococcus faecalis [24]): 4 µg/mL (≈ 7.73 µM); MIC (Staphylococcus aureus [25]): 64 µg/mL (≈ 124 µM); MIC (Pseudomonas aeruginosa [26]): 128 µg/mL (≈ 247 µM); MIC (Pseudomonas aeruginosa [27]): 128 µg/mL (≈ 247 µM); MIC (Escherichia coli [28]): > 128 µg/mL; MIC (Klebsiella pneumoniae [29]): > 128 µg/mL; MIC (Escherichia coli [30]): > 128 µg/mL; MIC (Pseudomonas aeruginosa [31]): 64 µg/mL (≈ 124 µM); MIC [32]: 16 µg/mL (≈ 30.9 µM); MIC (Staphylococcus aureus [33]): 16 µg/mL (≈ 30.9 µM); MIC (Staphylococcus aureus [34]): 16 µg/mL (≈ 30.9 µM)
2 | CO/N=C1/CN(c2nc3c(cc2F)c(=O)c(C(=O)O)cn3[C@@H]2C[C@@H]2F)CC1(C)CNC1CC1 (stereo not given in full) | 32 µg/mL (≈ 69.3 µM) | 16 µg/mL (≈ 34.7 µM) | 1 µg/mL (≈ 2.17 µM) | 0.45 µg/mL (≈ 0.975 µM) | 4 µg/mL (≈ 8.67 µM) | 4 µg/mL (≈ 8.67 µM) | > 128 µg/mL | 2 µg/mL (≈ 4.33 µM) | 1 µg/mL (≈ 2.17 µM) | 16 µg/mL (≈ 34.7 µM) | 32 µg/mL (≈ 69.3 µM) | 2 µg/mL (≈ 4.33 µM) | 16 µg/mL (≈ 34.7 µM) | 1 µg/mL (≈ 2.17 µM) | > 128 µg/mL | < 0.008 µg/mL | 64 µg/mL (≈ 139 µM) | 16 µg/mL (≈ 34.7 µM) | 64 µg/mL (≈ 139 µM) | 4 µg/mL (≈ 8.67 µM) | MIC [21]: 4 µg/mL (≈ 8.67 µM); MIC (Streptococcus pneumoniae): 0.5 µg/mL (≈ 1.08 µM); MIC [22]: 16 µg/mL (≈ 34.7 µM); MIC (Klebsiella pneumoniae [23]): 64 µg/mL (≈ 139 µM); MIC (Enterococcus faecalis [24]): 1 µg/mL (≈ 2.17 µM); MIC (Staphylococcus aureus [25]): 4 µg/mL (≈ 8.67 µM); MIC (Pseudomonas aeruginosa [26]): 64 µg/mL (≈ 139 µM); MIC (Pseudomonas aeruginosa [27]): 64 µg/mL (≈ 139 µM); MIC (Escherichia coli [28]): > 128 µg/mL; MIC (Klebsiella pneumoniae [29]): 128 µg/mL (≈ 277 µM); MIC (Escherichia coli [30]): > 128 µg/mL; MIC (Pseudomonas aeruginosa [31]): 32 µg/mL (≈ 69.3 µM); MIC [32]: 4 µg/mL (≈ 8.67 µM); MIC (Staphylococcus aureus [33]): 2 µg/mL (≈ 4.33 µM); MIC (Staphylococcus aureus [34]): 2 µg/mL (≈ 4.33 µM)
3 | CCO/N=C1/CN(c2nc3c(cc2F)c(=O)c(C(=O)O)cn3[C@@H]2C[C@@H]2F)CC1CNC1CC1 (stereo not given in full) | 32 µg/mL (≈ 69.3 µM) | 32 µg/mL (≈ 69.3 µM) | 0.03 µg/mL (≈ 0.065 µM) | 0.72 µg/mL (≈ 1.56 µM) | 16 µg/mL (≈ 34.7 µM) | 16 µg/mL (≈ 34.7 µM) | 128 µg/mL (≈ 277 µM) | 32 µg/mL (≈ 69.3 µM) | 4 µg/mL (≈ 8.67 µM) | 8 µg/mL (≈ 17.3 µM) | 64 µg/mL (≈ 139 µM) | 16 µg/mL (≈ 34.7 µM) | 16 µg/mL (≈ 34.7 µM) | 4 µg/mL (≈ 8.67 µM) | 128 µg/mL (≈ 277 µM) | < 0.008 µg/mL | 32 µg/mL (≈ 69.3 µM) | 16 µg/mL (≈ 34.7 µM) | 32 µg/mL (≈ 69.3 µM) | 4 µg/mL (≈ 8.67 µM) | MIC [21]: 8 µg/mL (≈ 17.3 µM); MIC (Streptococcus pneumoniae): 1 µg/mL (≈ 2.17 µM); MIC [22]: 64 µg/mL (≈ 139 µM); MIC (Klebsiella pneumoniae [23]): 32 µg/mL (≈ 69.3 µM); MIC (Enterococcus faecalis [24]): 0.125 µg/mL (≈ 0.271 µM); MIC (Staphylococcus aureus [25]): 16 µg/mL (≈ 34.7 µM); MIC (Pseudomonas aeruginosa [26]): 32 µg/mL (≈ 69.3 µM); MIC (Pseudomonas aeruginosa [27]): 32 µg/mL (≈ 69.3 µM); MIC (Escherichia coli [28]): > 128 µg/mL; MIC (Klebsiella pneumoniae [29]): 128 µg/mL (≈ 277 µM); MIC (Escherichia coli [30]): 128 µg/mL (≈ 277 µM); MIC (Pseudomonas aeruginosa [31]): 32 µg/mL (≈ 69.3 µM); MIC [32]: 32 µg/mL (≈ 69.3 µM); MIC (Staphylococcus aureus [33]): 8 µg/mL (≈ 17.3 µM); MIC (Staphylococcus aureus [34]): 8 µg/mL (≈ 17.3 µM)
